# CHRM1 agonist: activates human CHRM1 receptor; CHO-K1 hM1, Fluo-8 calcium fluorescence, agonist mode; 0% DMSO, 100% acetylcholine EC100; activation, % at 3 µM; 360,000 compounds, 0.33% hits;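 active = activation above the run's mean compound activation plus 3 SD, cut at about 16% in these data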;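 also: peak over basal fluorescence ratio within a 140 s kinetic read after compound addition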
# CHRM1 antagonist: blocks human M1 muscarinic receptor. P11229. CHO-K1 hM1, Fluo-8 calcium fluorescence, ACh EC80 antagonist. inhibition, % at 3 µM. 360,000 compounds, 1.3% hits;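 active = percent inhibition above its own plate's cutoff, namely the mean of that plate's compound wells plus 3 SD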;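 also: peak over basal fluorescence ratio during 140 s after agonist addition; 0% = ACh EC80 plus DMSO and 100% = DMSO alone without agonist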
# M5 PAM: CHRM5 positive allosteric modulation; AID 624038; CHO-K1 hM5, Fluo-8 calcium, ACh EC20 PAM; 0% = ACh EC20, 100% = ACh EC100; P08912; activation, % at 3 µM; 360,000 compounds, 0.3% hits;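 active = activation above the run cutoff, the mean activation of all test compounds plus 3 SD, cut at about 18% in these data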
# Target sequence (P08912 whole entry, looked up): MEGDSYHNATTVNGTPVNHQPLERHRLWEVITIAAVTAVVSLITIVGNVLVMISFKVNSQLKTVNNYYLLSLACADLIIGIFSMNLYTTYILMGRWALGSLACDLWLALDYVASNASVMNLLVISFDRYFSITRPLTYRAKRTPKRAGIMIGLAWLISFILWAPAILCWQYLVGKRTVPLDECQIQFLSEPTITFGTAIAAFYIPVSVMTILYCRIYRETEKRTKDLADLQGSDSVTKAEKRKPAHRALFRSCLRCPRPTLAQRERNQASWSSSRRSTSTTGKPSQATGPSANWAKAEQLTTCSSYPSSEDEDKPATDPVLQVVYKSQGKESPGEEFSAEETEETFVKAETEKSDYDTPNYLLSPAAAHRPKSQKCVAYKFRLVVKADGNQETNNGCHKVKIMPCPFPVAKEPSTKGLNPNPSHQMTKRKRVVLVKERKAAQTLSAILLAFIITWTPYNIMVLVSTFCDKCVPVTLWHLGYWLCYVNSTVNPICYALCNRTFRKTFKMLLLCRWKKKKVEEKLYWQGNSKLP
#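 Assay system – human M5 receptor in CHO-K1 cells · Read-out – % activation, ACh-normalized · Technique – Fluo-8 calcium fluorescence · Dosing – single-point, 3 µM nominal · Incubation – Fluo-8 loading 80 min at 37 °C plus 30 min room temperature · Repeats – singlicate, one well per test compound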
# CHRM5 antagonist: antagonists of human muscarinic M5 receptor (CHRM5); P08912; CHO-hM5 cells, Fluo-8 calcium fluorescence, ACh EC80; inhibition, % at 3 µM; 360,000 compounds, 0.59% hits;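 active = inhibition above a per-plate cutoff, the mean of that plate's test compounds plus 3 SD, cut at about 27% in these data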;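 also: 0% = acetylcholine EC80 with DMSO and 100% = DMSO without agonist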
# M1 PAM: human CHRM1 positive allosteric modulation. CHO-K1 hM1, Fluo-8 calcium fluorescence, ACh EC20; 0% = ACh EC20, 100% = maximal ACh. AID 588819. 360,000 compounds, 0.088% hits. activation, % at 3 µM; in the data active = activation above about 19%, passing the limit was not always enough
# M5 ag: CHRM5 agonism in calcium assay | P08912 | CHO-K1 hM5 cells, Fluo-8 calcium fluorescence; 0% DMSO wells, 100% maximal acetylcholine response | activation, % at 3 µM | 360,000 compounds, 0.19% hits;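 active = activation above the run's mean over test compounds plus 3 SD, cut at about 23% in these data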;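 also: signal is peak over basal fluorescence ratio across the kinetic read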
# Starred values were filed as active, the others as inactive. Compounds with a hit are over-represented: about 2.1% of the library has one in this group of screens.
SMILES,CHRM1 agonist,CHRM1 antagonist,M5 PAM,CHRM5 antagonist,M1 PAM,M5 ag
Cc1cc(C(=O)CSc2nc3ccccc3c(=O)[nH]2)c(C)n1CC1CCCO1 (configuration not stated),-2,25,-34,36*,-10,4
CC1CCCC(C)N1C(=O)COC(=O)CNS(=O)(=O)c1ccc2ccccc2c1 (configuration not stated),1,6,-6,14,-4,5
C=CCn1nc(-c2ccccc2)cc1C(=O)OCC,-9,5,21*,-5,3,5
Fc1ccc(-c2nn(-c3ccccc3)cc2CNCc2ccccc2)cc1,0,-3,-9,7,3,5
COc1cc(C#Cc2ccc3cc(CCO)oc(=O)c3c2)cc(OC)c1,10,14,8,11,10,16
CCOC(=O)C1(CCC(=O)OCc2ccccc2)CCCCC1=O (configuration not stated),-2,-8,7,-3,2,0
Cc1cc(C(=O)CCl)c(C)n1CCc1ccc(Cl)cc1,-3,33*,-2,12,-11,-8
Cn1c(NC(=O)/C=C/c2ccccc2)cc(=O)n(C)c1=O,-6,-7,-5,3,0,1
Cc1cc(C)n(-c2ccc(C(=O)Nc3cccc([N+](=O)[O-])c3)cc2)n1,-6,7,-15,27*,-9,0
Cn1ncc2c(N3CCN(c4ccccc4F)CC3)ncnc21,1,-3,4,-5,2,5
Cc1ccccc1NC(=O)C[n+]1cc(-c2ccccc2)n2c1CCC2,-2,50*,-17,16,-17,-16
Cn1c(=O)c2c(nc(Oc3ccc4c(c3)OCO4)n2Cc2ccc(Cl)cc2)n(C)c1=O,0,2,33*,0,0,1
COc1ccc(C(=O)N/N=C/c2ccc(OC)c(COc3c(F)c(F)cc(F)c3F)c2)cc1,-4,-6,2,11,-1,-5
Cc1cc(Cl)ccc1NC(=S)N(CCCN1CCOCC1)Cc1cccs1,-11,-7,-6,2,1,-7
CN(C)CCOC1c2ccccc2CSc2ccccc21 (configuration not stated),-8,99*,-28,99*,-25,-19
COc1ccc(-n2c(=O)cc(N3CCc4ccccc43)[nH]c2=O)cc1,-5,21,-4,5,-9,-1
Cc1cc(C)nc(NC(=NCCc2c[nH]c3ccccc23)NC(=O)Nc2ccc(Cl)c(Cl)c2)n1,-6,-6,0,3,7,-3
CNC(=S)Nc1cc2oc3ccccc3c2cc1OC,-2,2,2,-6,5,-5
S=C1N(c2ccccc2)C(c2ccc(Cl)cc2)N2CCCN12 (configuration not stated),-7,96*,-43,25,-21,-11
CCSc1nnc(NC(=O)c2ccccc2C)s1,-6,53*,5,-3,-12,3
N/C(=N\OC(=O)Nc1cccc(C(F)(F)F)c1)c1ccno1,0,6,-17,27*,-1,0
CC1=NNC(=O)/C1=C\c1cn(-c2ccccc2)nc1-c1ccccc1,1,33*,6,32*,-8,28*
CCC(C)c1ccccc1OCCCCN1CCCC1 (configuration not stated),-9,48*,-18,6,-22,-6
COc1ccc(C(=O)/C=C/c2ccc(N(C)C)cc2)c(OC)c1,69*,53*,-30,52*,-20,146*
O=S(=O)(c1ccc(Cl)c(S(=O)(=O)N2CCCC2)c1)N1CCCC1,-5,38*,-1,-1,-2,0
SMILES,CHRM1 agonist,CHRM1 antagonist,M5 PAM,CHRM5 antagonist,M1 PAM,M5 ag
O=C(NCN1CCN(c2ccccc2)CC1)c1cnccn1,-6,-16,0,6,11,-4
CCNC(=O)C1(c2ccccc2)CCCC1,0,-12,5,-1,10,1
Cc1ccc(/C=C/C(=O)O)cc1S(=O)(=O)N1CCCCC1,0,40*,-4,1,24*,2
CCn1nccc1C(=O)Nc1ccc(Cl)cn1,-5,-11,-6,9,0,-2
C/C(=N\N1CCCCC1)c1ccccc1O,22*,6,6,0,5,10
O=C(OCCOCCOC(=O)Oc1ccccc1)Oc1ccccc1,-3,1,0,15,3,-4
CCOC(=O)N1CCC(N2CCN(C3CCCC3)C(CCO)C2)CC1 (configuration not stated),-13,47*,-5,-3,-35,-11
c1ccc(OCCCCN2CCCCC2)cc1,-5,0,4,3,1,-10
C=CCNC(=S)N1CCN(CCN=CC2=C(O)CC(c3ccco3)CC2=O)CC1 (configuration not stated),-8,7,4,2,-5,-3
CC(C)n1c(/N=C/c2ccccc2O)nc2ccccc21,-1,-4,21*,-9,7,0
CCCn1c(NC(=O)c2ccc(Cl)c(S(=O)(=O)N3CCCC3)c2)nc2ccccc21,-3,35*,-49,9,-13,-9
CCOC(=O)Nc1ccc2c(c1)N(C(=O)CCN1CCOCC1)c1ccccc1S2=O (configuration not stated),-6,78*,-17,16,-27,-7
O=C(c1ccncc1)N1CCN(S(=O)(=O)c2ccc(F)cc2)CC1,-3,-2,-3,1,4,-2
Cc1ccccc1Cc1c(C)nc2nc(SCC(=O)NCCCN3CCCCC3)nn2c1C,-13,51*,-4,-1,-31,-8
O=C(NCCCc1ccccc1)C1CCN(c2nnc(-n3cccc3)s2)CC1,-8,-3,-6,7,-1,-1
CC(C)(C)CC(=O)NC(=S)Nc1ccccc1[N+](=O)[O-],-13,1,-1,8,-3,-3
Cn1cccc1Cc1nnc(SCC(=O)Nc2ccc3c(c2)OCO3)n1CCc1ccccc1,-6,-7,-3,5,3,-1
COC(=O)c1ccc(CN2CCC(CO)(CCOc3ccccc3)CC2)cc1,14,77*,-29,27*,-16,-16
COc1cc(NC(=O)COc2ccc(-n3ccnc3)cc2)cc(OC)c1,-2,-10,-10,11,8,3

# Assay outcomes (PubChem BioAssay)
